From ChEMBL document CHEMBL4513216, “Probing the Open Global Health Chemical Diversity Library for Multistage-Active Starting Points for Next-Generation Antimalarials” (ACS Infect Dis, 2020)

Assay: Toxicity liver stage against HepG2, at 10uM
Type: cell-based
Design: test concentration 10 uM, cell line HepG2-A16-CD81EGFP
Settings: human, HepG2-A16-CD81EGFP cells; read-out: INHIBITION
Method in brief: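 Uninfected HepG2-A16-CD81EGFP cells, 3 × 10^3 per well, 1536-well, plated on prespotted compound at 10 μM final, parasite-free screening media added to match infected plates; puromycin 10 μM positive, DMSO 0.5% negative; run in parallel with 48 h PbLuc assay at 37 °C, 5% CO2; viability by CellTiter-Glo luminescence, normalized to controls.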

| SMILES | cytotoxicity at 10 µM [%] |
| --- | --- |
| CN(C)c1ccc(-c2nnc([C@H]3CCN(C4CCCCC4)C3)o2)cc1 | 0.174 |
| CNC(=O)C(C)(C)N1CCC[C@H]1C(=O)NC(C)(C)C | -2.63 |
| COc1ccc(-c2noc([C@@H]3C[C@H](NC(=O)NC(C)C)CN3C)n2)cc1 | -1.47 |
| CS(=O)(=O)c1ccc(CN2C[C@@H]3OCC(=O)N(CC(N)=O)[C@@H]3C2)cc1 | 2.67 |
| CCOC(=O)[C@@H]1[C@@H](c2ccccc2)CN2CCN(C(=O)C3CC3)C[C@H]12 | -0.973 |
| O=C(O)CCNC(=O)N1CCc2c([nH]c3ccc(Cl)cc23)C1 | 11.9 |
| O=c1nc(SCc2cccnc2)c2c(n1CCO)CCCC2 | 8.97 |
| COC(C)(CNS(=O)(=O)c1cccnc1)c1ccccc1F (stereo not drawn) | -0.403 |
| COCCN1C[C@@H]2CN(C(=O)CC3CC3)C[C@@H]2C1=O | 7.8 |
| C[C@@H]1C[C@H]2CN(C(=O)C3=CCCC3)C[C@H]2O1 | 0.199 |
| O=C(NCCc1ccccn1)[C@@]12CCO[C@@H]1CCN(CC1CC1)C2 | 5.79 |
| CCS(=O)(=O)N1Cc2c(Cn3cccc3)nn(C(C)C)c2C1 | 13.6 |
| CCOCC1CC2(CCN(C(=O)C3CCSCC3)CC2)CO1 (stereo not drawn) | 2.5 |
| OCCN1CCOC2(CCCN(c3ncccn3)C2)C1 (stereo not drawn) | 9.55 |
| COCC(=O)N1C[C@@H]2COC[C@]2(COC)C1 | 5.44 |
| CCOC[C@H]1CC[C@H]2[C@H](CCN2S(=O)(=O)Cc2ccccc2)O1 | 8.61 |
| CC(C)CNC(=O)[C@H]1CCS(=O)(=O)[C@@H]2CN(Cc3cccnc3)C[C@H]12 | -2.36 |
| CCOCc1ncn2c1CN(C(=O)Nc1ccccc1CC)CC2 | 7.45 |
| CC(C)CCN1N=C(C(=O)N2CCCCCC2)S(=O)(=O)c2ccccc21 | 11.8 |
| CCOc1cccc(CNc2ccccc2C(F)(F)F)c1O | -4.17 |
| Cc1noc(C2CCC3(CCN(C(=O)c4c(C)noc4C)CC3)O2)n1 (stereo not drawn) | -10.6 |
| O=C1CCCN1Cc1ncn2c1CN(C(=O)c1cccc(F)c1)CCC2 | -12.1 |

| SMILES | cytotoxicity at 10 µM [%] |
| --- | --- |
| Cc1nn(Cc2ccc(C(=O)NCCCN3CCOCC3)o2)c(C)c1Cl | -5.47 |
| CCCn1c(N2CCCC(C)C2)nc2c(C)nn(C)c2c1=O (stereo not drawn) | 13.4 |
| CC(C)c1cc(C(=O)NCCc2nc(-c3cccnc3)n[nH]2)[nH]n1 | 8.02 |
| Cc1noc(C)c1CC(=O)N[C@@H]1CC[C@@H](Oc2ccccc2)[C@@H]1O | 2.04 |
| Cc1ccccc1CC(=O)NCc1cnc(CC2CCN(C)CC2)cn1 | -1.25 |
| OCc1cc(C2CCCN2c2ncccn2)n[nH]1 (stereo not drawn) | 8.32 |
| CC(C)NC(=O)[C@@H]1CN(C)C[C@]12COc1ccc(F)cc1C2=O | 2.17 |
| COCC(=O)N1C[C@@H](O)[C@H](N2CCN(c3ccccc3)CC2)C1 | 2.7 |
| CN(C)C(=O)c1cn[nH]c1C1(C)CCN(c2ncccn2)CC1 | 5.88 |
| CCCn1nccc1-c1cc(C2CCN(C(C)=O)CC2)ccn1 | -1.68 |
| CC(=O)NC(=O)C1(CCCc2ccncc2)CCN1 (stereo not drawn) | -24.5 |
| O=C(NC(Cc1ccsc1)c1nccs1)C1CC1 (stereo not drawn) | -28.3 |
| Cc1ccc(S(=O)(=O)NC(=O)CCc2ccccc2)cc1N(C)C | -0.31 |
| CCn1nc2c(cc1=O)CN(CC1CCCCO1)CC2 (stereo not drawn) | -2.94 |
| Cc1cc(C)n(CC(C)NC(=O)C(C)(C)c2ccccc2F)n1 (stereo not drawn) | -2.58 |
| CCc1noc(C)c1C(=O)NCCCC(CC)(CC)C1OCCO1 | -10.1 |
| O=C(CCS(=O)(=O)C1CCCC1)N1CCC(O)(C(F)(F)F)C1 (stereo not drawn) | 18.9 |
| NC(=O)CC1CCN(c2cncc(OCc3ccccc3)n2)CC1 | 8.84 |
| CN(C)c1nc(CNC(=O)Nc2cccc([S+](C)[O-])c2)cs1 (stereo not drawn) | -5.27 |
| O=S(=O)(NC1CCN(CC(F)(F)F)C1)c1cc(F)cc(F)c1 (stereo not drawn) | -5.18 |
| CC(C(=O)N1CCN(CCOc2ccccc2)CC1)n1cncn1 (stereo not drawn) | -4.88 |
| Cc1n[nH]c(C)c1CNC(=O)NC1CCCCC1 | 1.91 |

| SMILES | cytotoxicity at 10 µM [%] |
| --- | --- |
| Cc1cn2c(CN(C)C(=O)c3cnc(N)c(Cl)c3)c(C)nc2s1 | -8.46 |
| Cc1cccc(C(=O)NCc2ccc(OCCN(C)C)cc2)c1C | 1.52 |
| Cc1nc(CCNc2ccc(-c3nc(C)c(C)c(=O)[nH]3)cn2)cs1 | 2.07 |
| COc1cc(Nc2c(C#N)c(=O)n(C)c(=O)n2C)cc(OC)c1 | -3.65 |
| CCOCCCNC(=O)N(C)Cc1ccc(SC)c(OC)c1 | -5.41 |
| COc1ncccc1NC(=O)NCC1CC1 | -2.45 |
| COc1cccc(NC(=O)Cc2c(C)nc3c(c2C)c(=O)[nH]n3C)c1 | 5.05 |
| CCS(=O)(=O)c1ccc(N2CCC(N)CC2)cc1 | -6.44 |
| O=C(O)c1ccc(S(=O)(=O)Nc2c(F)cccc2-n2cccn2)cc1 | -8.8 |
| Cc1cc(C(=O)Nc2cnn(CC(=O)NC3CCCC3)c2)c(C)s1 | 3.07 |
| Cc1cc(CC(=O)NC(C)c2ccc(OCC3CC3)c(F)c2)n[nH]1 (stereo not drawn) | 4.75 |
| CCOC(=O)C(C)Nc1cccc(COCc2ccco2)c1 (stereo not drawn) | 2.1 |
| CCOc1cccc(COC(=O)c2ccc(F)cn2)n1 | 0.296 |
| CC(c1nc(C2CC2)no1)N(C)Cc1ccc2c(c1)OCCO2 (stereo not drawn) | 0.611 |
| Cc1ccsc1CN(C)C(=O)C1CCCN(C(N)=O)C1 (stereo not drawn) | 5.09 |
| CC(c1ccc(Br)cc1)N1CCCN(C(N)=O)CC1 (stereo not drawn) | 2.1 |
| O=C1COc2cccc(OCc3ccccn3)c2N1 | 2.2 |
| O=S(=O)(NCCc1c[nH]c2cc(F)ccc12)C1CCOC1 (stereo not drawn) | 8.57 |
| O=C(CN1CCCNC1=O)Nc1ccccc1C(=O)C1CCCC1 | 9.83 |
| O=C(CCn1ccccc1=O)Nc1ccc(F)c(Cl)c1 | 13.1 |
| CCCSCC(=O)Nc1ncn(CC(=O)NCc2ccccc2)n1 | 19.2 |
| Cc1cc(NC(=O)Cn2cc(C#N)c(=O)c3cc(Br)ccc32)no1 | 16.5 |

| SMILES | cytotoxicity at 10 µM [%] |
| --- | --- |
| O=C(NCCNC(=O)N1CCC(c2ccccc2)C1)C1CC1 (stereo not drawn) | -3.08 |
| CCN(CC)C(CNS(=O)(=O)c1ccc(C(=O)NC)cc1)c1ccco1 (stereo not drawn) | 4.62 |
| O=C(C1CC=CC1)N1Cc2nccn2CC(CN2CCCC2)C1 (stereo not drawn) | -86.5 |
| Cc1cccc(C(=O)N2CCc3c(COCC4CC4)cncc3C2)n1 | -80.1 |
| CCO[C@@H]1CCN(C(=O)N(C)C)[C@@H]1Cc1cnn(C)c1 | -73.4 |
| c1ccc(Cc2noc(CCNC3CCOC4(CCOCC4)C3)n2)cc1 (stereo not drawn) | -0.872 |
| CS(=O)(=O)c1ncc(CN2CCN3CCCC3C2)n1CC1CCCCC1 (stereo not drawn) | -4.9 |
| CS(=O)(=O)NCC(=O)NCc1cccnc1-n1cnc2ccccc21 | 0.324 |
| COc1c(F)ccc(C(=O)N2CC[C@H](CO)[C@@H](O)C2)c1F | -3.85 |
| COc1ccc(F)cc1C(C(=O)O)N1CCCN(C2CCCC2)CC1 (stereo not drawn) | -8.63 |
| Cc1cc2n(n1)CCN(c1nc(N)nc3c1CCNCC3)C2 | 7.04 |
| O=C(c1cn(CC(=O)N2CCc3[nH]cnc3C2)c2ccccc12)C1CC1 | 10.2 |
| CN[C@@H](CO)C(=O)NCc1cc2n(n1)CCCN(C1CCCCC1)C2 | -3.14 |
| CSCCCN1C[C@H](NC(=O)c2cnn(C)c2)[C@@H](C2CC2)C1 | 4.43 |
| CCN(CC)C1CCN(C(=O)c2cc(CC(C)C)nn2CC)C1 (stereo not drawn) | -7.74 |
| Cc1ncsc1CN(Cc1ccccc1)Cc1ccncc1 | -4.45 |
| CCN(Cc1cc(F)ccc1Cl)C1CCS(=O)(=O)C1 (stereo not drawn) | 5.29 |
| CC(C)c1nccn1CCCNC(=O)c1ccc(-c2cncnc2)nc1 | 16.1 |
| Cc1nc(C2CCN(C(=O)c3cccnc3)CC2)c2sccn12 | -5.35 |
| COc1ccc(C(=O)N2CCCC2c2noc(C(C)C)n2)nn1 (stereo not drawn) | -4.01 |
| CCn1ccnc1CN1CCN(CC(O)CN2CCOCC2)CC1 (stereo not drawn) | -7.83 |
| CC(C)c1n[nH]c(C2CN(C(=O)c3cccc4cn[nH]c34)CCO2)n1 (stereo not drawn) | -5.31 |

| SMILES | cytotoxicity at 10 µM [%] |
| --- | --- |
| CC(C)N1CC(C(=O)NCCOc2ccc3c(c2)OCO3)CC1=O (stereo not drawn) | -6.51 |
| CCC1c2ccsc2CCN1C(=O)NCCNc1ncccn1 (stereo not drawn) | -13.6 |
| CN(CC1COc2ccccc2O1)C(=O)NCCCn1ccnc1 (stereo not drawn) | -5.54 |
| O=C(NCCCn1ccnc1)N1CCN(c2cccs2)CC1 | -2.53 |
| CSCC[C@H](N)c1nnc(SCc2cc(C)ccc2C)o1 | 0.0308 |
| O=C(c1ncccn1)N1CCC2(CC1)COC(COc1ccccn1)C2 (stereo not drawn) | -1.96 |
| CN(C)C(=O)COCC1CN(Cc2ccoc2)Cc2ncn(C)c21 (stereo not drawn) | 5.99 |
| O=C(NCc1ccco1)[C@@H]1CC[C@@H]2[C@@H](CCN2CC2CC2)O1 | -4.48 |
| CN(C)C(=O)COC1COC2(CCN(CC3CCOCC3)CC2)C1 (stereo not drawn) | -113 |
| COc1ccc(CN2CCC3(CC2)NC(=O)CC3c2cnn(C)c2)cc1 (stereo not drawn) | 0.424 |
| CC1c2ncc(COCC3CCOCC3)n2CCN1Cc1cccnc1 (stereo not drawn) | 5.95 |
| CC(=O)N1[C@H](CN(C)C)C[C@@H]2CN(C(=O)c3occc3C)CC[C@@H]21 | 0.847 |
| COc1cc(CNC(C)Cn2cccn2)cc2c1OCO2 (stereo not drawn) | 1.58 |
| CCN1CCC2(C=C(C(=O)NC3CC3)c3ccccc32)CC1 | 6.2 |
| Cc1ccc(CN2CC[C@@H](N3CCOCC3)[C@@H]2Cc2cccnc2)o1 | 9.55 |
| CN(C)CCOCc1cncc2c1CCN(C1CCOCC1)C2 | 4.62 |
| O=C1CO[C@@H]2CN(Cc3cccnc3)C[C@H]2N1Cc1ccncc1 | -77.6 |
| Cn1ccc(C(=O)NC2CCC23CCN(CC2CCOCC2)CC3)c1 (stereo not drawn) | -149 |
| Cc1noc(C)c1CN1C(=O)[C@@H]2CC[C@H]1CN(Cc1nccs1)C2 | -0.626 |
| COc1cc(O)cc2c1C(=O)CC(c1ccc(O)cc1)O2 (stereo not drawn) | -3.07 |
